Converted amounts (≈) assume the structure as drawn.
Columns and labels:
CYP3A4/5 = CYP3A4/5 (Homo sapiens, UniProt P08684+P20815); experiment: Inhibition of CYP3A4/5 in human liver microsomes assessed as reduction in testosterone-beta-hydroxylation; assay type: ADME, Microsome; conditions: probe testosterone
Method in brief: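 CYP3A4 inhibition measured as inhibition of testosterone β-hydroxylation, reported as IC50 (µM).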

[1] = Kinetic solubility of the compound at pH 6.5 phosphate buffer by nephelometric analysis; assay type: physicochemical; conditions: read-out: Kinetic_solubility
Method in brief: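 Kinetic solubility in phosphate buffer at pH 6.5, determined by nephelometry and reported in µg/mL.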

[2] = Selectivity index, ratio of IC50 for rat L6 cells to IC50 for Trypanosoma cruzi Tulahuen TcVI extracellular trypomastigotes forms; assay type: toxicity, cell-based; conditions: read-out: Ratio IC50
Method in brief: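 Ratio of the L6 myoblast cytotoxicity IC50 to the IC50 against β-galactosidase-expressing T. cruzi Tulahuen TcVI.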

Trypanosoma cruzi = experiment: Antitrypanosomal activity against Trypanosoma cruzi Tulahuen TcVI extracellular trypomastigotes forms transfected with beta-galactosidase gene infected in rat L6 cells assessed as inhibition of parasite growth after 4 days; assay type: functional, organism-based; conditions: L6, 96 h
Method in brief: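 L6 rat skeletal myoblasts were infected with extracellular trypomastigotes of β-galactosidase-transfected T. cruzi Tulahuen TcVI. After 48 h to establish infection, compound was added and incubation continued 4 days, exposing trypomastigote and intracellular amastigote forms.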

L6 = experiment: Cytotoxicity against rat L6 cells after 72 hrs by Alamar Blue assay; assay type: cell-based; conditions: L6, 72 h
Method in brief: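 Counter-screen for cytotoxicity in uninfected L6 rat skeletal muscle myoblasts, with IC50 recorded in µM.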

| Compound | IC50 (CYP3A4/5) | solubility kinetic [1] | IC50 (Trypanosoma cruzi) | selectivity ratio [2] | IC50 (L6) |
| --- | --- | --- | --- | --- | --- |
| O=C(NC1CC1)N1CCN(C(c2ccc(C(F)(F)F)cc2)c2cccnc2)CC1 (centres undefined) |  |  | > 1000 nM | > 100 | > 100000 nM |
| O=C(C1CC1)N1CCN(C(c2cncnc2)c2ccc(Cl)cc2F)CC1 (centres undefined) |  |  | 171 nM | > 100 | > 100000 nM |
| CS(=O)(=O)N1CCN(C(c2ccc(C(F)(F)F)cc2)c2cncnc2)CC1 (centres undefined) |  |  | 769 nM | > 100 | > 100000 nM |
| CN(C)C(=O)N1CCN(C(c2ccc(Cl)cc2)c2cccnc2)CC1 (centres undefined) |  |  | 120 nM | > 100 | > 100000 nM |
| Cc1csc(C(=O)N2CCN(C(c3cccnc3)c3ccc(Cl)cc3F)CC2)n1 (centres undefined) | 2800 nM | 50 µg/mL (≈ 116 µM) | 36 nM | > 100 | 93000 nM |
| CC(C)(C)NC(=O)N1CCN(C(c2cncnc2)c2ccc(Cl)cc2F)CC1 (centres undefined) | 6900 nM | 50 µg/mL (≈ 123 µM) | 54 nM | > 100 | > 100000 nM |
| CC(C)(C)C(=O)N1CCN(C(c2ccc(C(F)(F)F)cc2)c2cccnc2)CC1 (centres undefined) | 2300 nM | 12.5 µg/mL (≈ 30.8 µM) | 30 nM | > 100 |  |
| O=C(Oc1ccccc1)N1CCN(C(c2cccnc2)c2ccc(Cl)cc2F)CC1 (centres undefined) |  |  | 5 nM | > 100 |  |
| N#Cc1ccc(C(c2cccnc2)N2CCN(C(=O)C3CC3)CC2)cc1 (centres undefined) |  |  | 281 nM | > 100 | > 100000 nM |
| COc1ccccc1N1CCN(C(c2ccc(C(F)(F)F)cc2)c2cnccn2)CC1 (centres undefined) | 25000 nM | 3.1 µg/mL (≈ 7.24 µM) | 240 nM | > 100 |  |
| CC(C)(C)C(=O)N1CCN(C(c2ccc(C#N)cc2)c2cccnc2)CC1 (centres undefined) |  |  | 254 nM | > 100 | > 100000 nM |
| CS(=O)(=O)N1CCN(C(c2ccc(Cl)cc2)c2cccnc2)CC1 (centres undefined) | 3600 nM | 12.5 µg/mL (≈ 34.2 µM) | 110 nM | > 100 | > 100000 nM |
| O=C(Oc1ccccc1)N1CCN(C(c2ccc(Cl)cc2)c2cccnc2)CC1 (centres undefined) |  |  | 8 nM | > 100 |  |
| CS(=O)(=O)N1CCN(C(c2ccc(C#N)cc2)c2cccnc2)CC1 (centres undefined) |  |  | 365 nM | > 100 | > 100000 nM |
| O=C(Cn1ccnc1[N+](=O)[O-])NCc1ccccc1 [BENZNIDAZOLE] |  |  | 1150 nM |  | > 100000 nM |
| CC(C)Oc1ccc(C(c2cccnc2)N2CCN(C(=O)C(C)C)CC2)cc1 (centres undefined) |  |  | 35 nM | > 100 | > 100000 nM |
| CC(C)(C)C(=O)N1CCN(C(c2cncnc2)c2ccc(Cl)cc2F)CC1 (centres undefined) | 7000 nM | 25 µg/mL (≈ 64 µM) | 81 nM | > 100 | > 100000 nM |
| CC(=O)N1CCN(C(c2ccc(Cl)cc2)c2cccnc2)CC1 (centres undefined) | 7400 nM | > 100 µg/mL | 240 nM | > 100 | > 100000 nM |
| CC(C)S(=O)(=O)N1CCN(C(c2ccc(Cl)cc2)c2cccnc2)CC1 (centres undefined) | 810 nM | 12.5 µg/mL (≈ 31.7 µM) | 28 nM | > 100 | > 100000 nM |
| O=C(C1CCCCC1)N1CCN(C(c2cccnc2)c2ccc(Cl)cc2F)CC1 (centres undefined) | 3900 nM | 6.3 µg/mL (≈ 15.1 µM) | 28 nM | > 100 |  |
| COc1ccccc1N1CCN(C(c2cncnc2)c2ccc(Cl)cc2F)CC1 (centres undefined) |  |  | 65 nM | > 100 |  |
| N#Cc1ccc(C(c2cccnc2)N2CCN(c3nccs3)CC2)cc1 (centres undefined) |  |  | 50 nM | > 100 | > 100000 nM |
| CS(=O)(=O)N1CCN(C(c2ccc(C(F)(F)F)cc2)c2cccnc2)CC1 (centres undefined) |  |  | 77 nM | > 100 | > 100000 nM |
| Clc1ccc(C(c2cccnc2)N2CCN(c3ccccc3)CC2)cc1 (centres undefined) |  |  | 34 nM | > 100 |  |
| O=C(c1ccccc1)N1CCN(C(c2ccc(Cl)cc2)c2cccnc2)CC1 (centres undefined) |  |  | 68 nM | > 100 |  |
| Cc1csc(C(=O)N2CCN(C(c3ccc(C#N)cc3)c3cccnc3)CC2)n1 (centres undefined) |  |  | 513 nM | > 100 | > 100000 nM |
| Fc1cc(Cl)ccc1C(c1cncnc1)N1CCN(c2ccccc2)CC1 (centres undefined) |  |  | 78 nM | > 100 |  |
| CS(=O)(=O)N1CCN(C(c2ccc(Cl)cc2)c2cncnc2)CC1 (centres undefined) |  |  | 880 nM | > 100 | > 100000 nM |
| O=C(c1ccccc1)N1CCN(C(c2cccnc2)c2ccc(Cl)cc2F)CC1 (centres undefined) |  |  | 70 nM | > 100 |  |
| N#Cc1ccc(C(c2cccnc2)N2CCN(C(=O)NC3CC3)CC2)cc1 (centres undefined) |  |  | > 1000 nM | > 100 | > 100000 nM |

The remaining molecules from weak to strong by IC50 (Trypanosoma cruzi), led by results:

| IC50 (CYP3A4/5) | solubility kinetic [1] | IC50 (Trypanosoma cruzi) | Compound | selectivity ratio [2] | IC50 (L6) |
| --- | --- | --- | --- | --- | --- |
| 1000 nM | 25 µg/mL (≈ 59.9 µM) | 28 nM | CS(=O)(=O)N1CCN(C(c2cccnc2)c2ccc(C(F)(F)F)cc2F)CC1 (centres undefined) | > 100 |  |
|  |  | 28 nM | COc1ccccc1N1CCN(C(c2ccc(OC(C)C)cc2)c2cccnc2)CC1 (centres undefined) | > 100 |  |
|  |  | 26 nM | Fc1cc(Cl)ccc1C(c1cccnc1)N1CCN(c2ncccn2)CC1 (centres undefined) | > 100 |  |
| 1800 nM | 50 µg/mL (≈ 134 µM) | 26 nM | O=C(C1CC1)N1CCN(C(c2cccnc2)c2ccc(Cl)cc2F)CC1 (centres undefined) | > 100 | > 100000 nM |
| 5600 nM | 25 µg/mL (≈ 59.7 µM) | 25 nM | CS(=O)(=O)N1CCN(C(c2cncnc2)c2ccc(C(F)(F)F)cc2F)CC1 (centres undefined) | > 100 | > 100000 nM |
|  |  | 24 nM | O=S(=O)(c1ccc(Cl)cc1)N1CCN(C(c2ccc(Cl)cc2)c2cccnc2)CC1 (centres undefined) | > 100 |  |
| 2900 nM | 12.5 µg/mL (≈ 30.7 µM) | 24 nM | CC(C)(C)OC(=O)N1CCN(C(c2cncnc2)c2ccc(Cl)cc2F)CC1 (centres undefined) | > 100 |  |
| 3900 nM | 12.5 µg/mL (≈ 29.5 µM) | 24 nM | CC(C)(C)C(=O)N1CCN(C(c2cccnc2)c2ccc(C(F)(F)F)cc2F)CC1 (centres undefined) | > 100 |  |
|  |  | 22 nM | O=C(Nc1ccc(Cl)cc1)N1CCN(C(c2ccc(Cl)cc2)c2cncnc2)CC1 (centres undefined) | > 100 |  |
| 1900 nM | 3.1 µg/mL (≈ 7.64 µM) | 20 nM | CC(C)(C)OC(=O)N1CCN(C(c2cccnc2)c2ccc(Cl)cc2F)CC1 (centres undefined) | > 100 |  |
|  |  | 20 nM | COc1ccccc1N1CCN(C(c2ccc(Cl)cc2)c2cccnc2)CC1 (centres undefined) | > 100 |  |
| 1000 nM | 12.5 µg/mL (≈ 32.1 µM) | 19 nM | CC(C)(C)C(=O)N1CCN(C(c2cccnc2)c2ccc(Cl)cc2F)CC1 (centres undefined) | > 100 |  |
|  |  | 18 nM | CC(C)c1ccc(S(=O)(=O)N2CCN(C(c3cncnc3)c3ccc(Cl)cc3F)CC2)cc1 (centres undefined) | > 100 | > 100000 nM |
|  |  | 18 nM | Fc1cc(Cl)ccc1C(c1cccnc1)N1CCN(c2ccccc2)CC1 (centres undefined) | > 100 |  |
|  |  | 17 nM | CC(C)(C)OC(=O)N1CCN(C(c2ccc(C(F)(F)F)cc2)c2cccnc2)CC1 (centres undefined) | > 100 |  |
|  |  | 17 nM | Cc1noc(N2CCN(C(c3cccnc3)c3ccc(C(F)(F)F)cc3F)CC2)n1 (centres undefined) | > 100 |  |
|  |  | 12 nM | CC(C)c1ccc(S(=O)(=O)N2CCN(C(c3ccc(Cl)cc3)c3cccnc3)CC2)cc1 (centres undefined) | > 100 |  |
| 300 nM | 3.1 µg/mL (≈ 6.73 µM) | 10 nM | O=C(Nc1ccc(Cl)cc1)N1CCN(C(c2cncnc2)c2ccc(Cl)cc2F)CC1 (centres undefined) | > 100 |  |
|  |  | 10 nM | O=S(=O)(C1CCCCC1)N1CCN(C(c2ccc(Cl)cc2)c2cccnc2)CC1 (centres undefined) | > 100 |  |
|  |  | 9 nM | O=C(Nc1ccccc1)N1CCN(C(c2ccc(Cl)cc2)c2cccnc2)CC1 (centres undefined) | > 100 |  |
| 1900 nM | < 1.6 µg/mL | 9 nM | O=S(=O)(c1ccccc1)N1CCN(C(c2ccc(Cl)cc2)c2cccnc2)CC1 (centres undefined) | > 100 |  |
| 600 nM | < 1.6 µg/mL | 8 nM | O=S(=O)(c1ccccc1)N1CCN(C(c2cccnc2)c2ccc(Cl)cc2F)CC1 (centres undefined) | > 100 | 42000 nM |
|  |  | 7 nM | CC(C)c1ccc(NC(=O)N2CCN(C(c3cncnc3)c3ccc(Cl)cc3F)CC2)cc1 (centres undefined) | > 100 |  |
|  |  | 6 nM | O=C(Nc1ccccc1)N1CCN(C(c2cccnc2)c2ccc(Cl)cc2F)CC1 (centres undefined) | > 100 |  |

From ChEMBL document CHEMBL2331102 (Bioorg Med Chem, 2013)
